Results as given in ChEMBL document CHEMBL4831496, “Noncovalent EGFR T790M/L858R inhibitors based on diphenylpyrimidine scaffold: Design, synthesis, and bioactivity evaluation for the treatment of NSCLC” (Eur J Med Chem, 2021).
The source made the active and inactive calls. No cut-off for these calls is given here.

What was measured:
[1] = tested on: NCI-H1975; assay: Induction of apoptosis in human NCI-H1975 cells assessed as early apoptotic cells at 0.5 uM incubated for 48 hrs by AnnexinV/FITC and propidium iodide staining based flow cytometry analysis (reference value: 1.39%); format: functional
[2] = Cytotoxicity against human HBE cells assessed as reduction in cell viability incubated for 72 hrs by CCK8 assay; format: cell-based
How it was run: (§1)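 Cells kept as monolayers at 37 °C, 5% CO2, seeded 3000-4000/well for 12 h, then exposed to compounds for 72 h. CCK-8 added for 1-2 h at 37 °C, absorbance read at 450 nm. Each dose run in triplicate, experiment repeated at least three times. IC50 taken from dose-response curves.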

[3] = tested on: NCI-H1975; assay: Induction of apoptosis in human NCI-H1975 cells assessed as viable cells at 2 uM incubated for 48 hrs by AnnexinV/FITC and propidium iodide staining based flow cytometry analysis (reference value: 94.9%); format: functional; conditions: read-out: Activity
[4] = tested on: NCI-H1975; assay: Induction of cell cycle arrest in human NCI-H1975 cells assessed as accumulation of cells at G2/M phase at 0.5 uM incubated for 48 hrs by propidium iodide staining based flow cytometry analysis (reference value: 30.23%); format: functional
[5] = MRT (0 to t) in Sprague-Dawley rat at 25 mg/kg, iv measured for 24 hrs by LC-MS/MS analysis; format: ADME, organism-based; conditions: in vivo
How it was run: (§2)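 Male Sprague-Dawley rats (200 ± 20 g), acclimatised 1 week at 25 ± 2 °C, 50-60% RH; six rats given 25 mg/kg by tail vein. Retro-orbital blood into heparin at 10, 20, 40 min and 1, 2, 3, 4, 6, 8, 12, 24 h. Plasma ethyl acetate-extracted and quantified by LC-MS/MS, transition m/z 485.3/452.3.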

[6] = tested on: A-431; assay: Cytotoxicity against human A-431 cells harboring wild type EGFR assessed as reduction in cell viability incubated for 72 hrs by CCK8 assay; format: cell-based; conditions: A-431, 72 h; how it was run: as §1
[7] = tested on: NCI-H1975; assay: Induction of apoptosis in human NCI-H1975 cells assessed as early apoptotic cells at 0.125 uM incubated for 48 hrs by AnnexinV/FITC and propidium iodide staining based flow cytometry analysis (reference value: 1.39%); format: functional
[8] = Clearance in Sprague-Dawley rat at 25 mg/kg, iv measured for 24 hrs by LC-MS/MS analysis; format: ADME, organism-based; conditions: in vivo; how it was run: as §2
[9] = AUC (0 to infinity) in Sprague-Dawley rat at 25 mg/kg, iv by LC-MS/MS analysis; format: ADME, organism-based; parameters: route intravenous, time infinity, dose 25 mg/kg; conditions: in vivo; how it was run: as §2
[10] = tested on: NCI-H1975; assay: Induction of apoptosis in human NCI-H1975 cells assessed as late apoptotic cells at 2 uM incubated for 48 hrs by AnnexinV/FITC and propidium iodide staining based flow cytometry analysis (reference value: 0.73%); format: functional
[11] = target: Epidermal growth factor receptor (Homo sapiens, UniProt P00533, L858R/T790M); assay: Inhibition of EGFR L858R/T790M double mutant (unknown origin) measured after 60 mins by ADP-Glo kinase based luminescence assay
Sequence of Epidermal growth factor receptor (P00533 25-1210 T790M/L858R limits assumed): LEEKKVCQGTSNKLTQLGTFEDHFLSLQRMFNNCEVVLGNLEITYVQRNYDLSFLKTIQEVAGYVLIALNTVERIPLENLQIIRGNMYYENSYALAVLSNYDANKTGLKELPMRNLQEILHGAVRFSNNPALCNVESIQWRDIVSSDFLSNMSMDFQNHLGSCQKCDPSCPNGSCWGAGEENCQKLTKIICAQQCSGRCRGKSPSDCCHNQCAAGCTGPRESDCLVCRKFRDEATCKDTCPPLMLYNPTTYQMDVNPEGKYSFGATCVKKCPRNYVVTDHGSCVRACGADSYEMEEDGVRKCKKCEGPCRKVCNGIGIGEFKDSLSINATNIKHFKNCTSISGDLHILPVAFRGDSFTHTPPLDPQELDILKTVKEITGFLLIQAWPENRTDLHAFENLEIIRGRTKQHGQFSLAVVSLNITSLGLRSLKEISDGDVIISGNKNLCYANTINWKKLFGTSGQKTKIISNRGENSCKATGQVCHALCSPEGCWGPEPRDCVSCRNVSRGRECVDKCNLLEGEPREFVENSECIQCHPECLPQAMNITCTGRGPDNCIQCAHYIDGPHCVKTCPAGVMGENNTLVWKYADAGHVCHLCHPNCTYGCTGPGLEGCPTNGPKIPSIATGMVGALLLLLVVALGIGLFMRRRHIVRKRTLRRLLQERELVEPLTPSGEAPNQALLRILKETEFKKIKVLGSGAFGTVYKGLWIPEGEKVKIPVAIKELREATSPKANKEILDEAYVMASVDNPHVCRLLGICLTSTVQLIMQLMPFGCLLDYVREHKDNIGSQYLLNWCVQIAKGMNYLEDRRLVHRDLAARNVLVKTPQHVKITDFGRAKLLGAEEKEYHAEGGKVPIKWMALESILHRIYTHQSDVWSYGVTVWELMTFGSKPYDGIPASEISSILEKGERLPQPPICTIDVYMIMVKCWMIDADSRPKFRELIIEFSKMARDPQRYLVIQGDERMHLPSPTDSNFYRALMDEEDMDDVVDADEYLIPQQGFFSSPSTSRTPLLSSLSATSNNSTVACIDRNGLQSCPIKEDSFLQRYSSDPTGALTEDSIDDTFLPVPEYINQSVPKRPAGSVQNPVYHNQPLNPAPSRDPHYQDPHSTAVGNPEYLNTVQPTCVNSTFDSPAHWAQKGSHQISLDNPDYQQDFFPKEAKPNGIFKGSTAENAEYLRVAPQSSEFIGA

[12] = tested on: NCI-H1975; assay: Induction of cell cycle arrest in human NCI-H1975 cells assessed as accumulation of cells at S phase at 0.5 uM incubated for 48 hrs by propidium iodide staining based flow cytometry analysis (reference value: 11.72%); format: functional
[13] = tested on: NCI-H1975; assay: Induction of cell cycle arrest in human NCI-H1975 cells assessed as accumulation of cells at S phase at 2 uM incubated for 48 hrs by propidium iodide staining based flow cytometry analysis (reference value: 11.72%); format: functional
[14] = tested on: NCI-H1975; assay: Induction of apoptosis in human NCI-H1975 cells assessed as necrotic cells at 0.5 uM incubated for 48 hrs by AnnexinV/FITC and propidium iodide staining based flow cytometry analysis (reference value: 2.99%); format: functional
[15] = MRT (0 to infinity) in Sprague-Dawley rat at 25 mg/kg, iv by LC-MS/MS analysis; format: ADME, organism-based; conditions: in vivo; how it was run: as §2
[16] = tested on: NCI-H1975; assay: Induction of morphological changes in human NCI-H1975 cells assessed as nuclear fragmentation at 0.5 to 2 uM incubated for 48 hrs under natural light by DAPI staining based fluorescence microscopic analysis; format: functional, cell-based; conditions: dose 0.5-2 µM
How it was run: (§3)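 H1975 cells seeded at about 2 × 10⁵/well for 12 h, then treated. Cells fixed in 10% formaldehyde for 10 min, stained with DAPI for 10 min at room temperature and examined by fluorescence microscopy. Cell shape was also viewed under natural light.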

[17] = tested on: NCI-H1975; assay: Induction of apoptosis in human NCI-H1975 cells assessed as necrotic cells at 2 uM incubated for 48 hrs by AnnexinV/FITC and propidium iodide staining based flow cytometry analysis (reference value: 2.99%); format: functional
[18] = tested on: NCI-H1975; assay: Induction of apoptosis in human NCI-H1975 cells assessed as necrotic cells at 0.125 uM incubated for 48 hrs by AnnexinV/FITC and propidium iodide staining based flow cytometry analysis (reference value: 2.99%); format: functional
[19] = tested on: NCI-H1975; assay: Induction of apoptosis in human NCI-H1975 cells assessed as viable cells at 0.5 uM incubated for 48 hrs by AnnexinV/FITC and propidium iodide staining based flow cytometry analysis (reference value: 94.9%); format: functional; conditions: read-out: Activity
[20] = tested on: A549; assay: Antiproliferative activity against human A549 cells harboring KRAS G12S mutant assessed as reduction in cell viability incubated for 72 hrs by CCK8 assay; format: functional, cell-based; conditions: A549, 72 h; how it was run: as §1
[21] = tested on: NCI-H1975; assay: Antimigratory activity against human NCI-H1975 cells assessed as narrowing of scratch width at 0.5 to 2 uM incubated for 24 to 48 hrs by scratch wound healing assay based fluorescence microscopic analysis; format: functional, cell-based; conditions: dose 0.5-2 µM, time 24-48 hrs
How it was run: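 H1975 monolayers cultured 48 h at 37 °C, then scratched and washed with PBS. Cells treated at […] and imaged by fluorescence microscope at 0, 24 and 48 h, with an untreated negative control.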

[22] = tested on: NCI-H1975; assay: Induction of apoptosis in human NCI-H1975 cells assessed as viable cells at 0.125 uM incubated for 48 hrs by AnnexinV/FITC and propidium iodide staining based flow cytometry analysis (reference value: 94.9%); format: functional; conditions: read-out: Activity
[23] = tested on: NCI-H1975; assay: Induction of cell cycle arrest in human NCI-H1975 cells assessed as accumulation of cells at G2/M phase at 2 uM incubated for 48 hrs by propidium iodide staining based flow cytometry analysis (reference value: 30.23%); format: functional
[24] = tested on: NCI-H1975; assay: Induction of morphological changes in human NCI-H1975 cells assessed as chromatin shrinkage and gathering to nuclear membrane at 0.5 to 2 uM incubated for 48 hrs by DAPI staining based fluorescence microscopic analysis; format: functional, cell-based; conditions: dose 0.5-2 µM; how it was run: as §3
[25] = tested on: L02; assay: Antiproliferative activity against human L02 cells assessed as reduction in cell viability incubated for 72 hrs by CCK8 assay; format: cell-based; conditions: L02, 72 h
[26] = tested on: NCI-H1975; assay: Induction of cell cycle arrest in human NCI-H1975 cells assessed as accumulation of cells at G0/G1 phase at 0.5 uM incubated for 48 hrs by propidium iodide staining based flow cytometry analysis (reference value: 58.05%); format: functional
[27] = tested on: NCI-H1975; assay: Induction of cell cycle arrest in human NCI-H1975 cells assessed as accumulation of cells at S phase at 0.125 uM incubated for 48 hrs by propidium iodide staining based flow cytometry analysis (reference value: 11.72%); format: functional
[28] = Selectivity index, ratio of IC50 for human A-431 cells harboring wild type EGFR (unknown origin) to IC50 for human NCI-H1975 cells harboring EGFR L858R/T790M mutant

MRT last at 24 h [5]: 8.2 h
clearance [8]: 9.23 mL/min/kg
AUC(0-inf) [9]: 45200 ng·h/mL
IC50 [11]: 1.1 nM
MRT inf [15]: 13.1 h
IC50 [20]: 97.7 nM
Structure (SMILES): O=C(NO)c1ccccc1Nc1nc(Nc2ccc(OCCN3CCOCC3)cc2)ncc1Cl
Activity [1]: 15.53%
IC50 [2]: 23600 nM
viability at 2 µM [3]: 8.63%
Activity [4]: 70.99%
IC50 [6]: 1070 nM
Activity [7]: 4%
Activity [10]: 0.67%
Activity [12]: 9.86%
Activity [13]: 10.83%
Activity [14]: 0.07%
Activity [16]: Active
Activity [17]: 0.14%
Activity [18]: 0.01%
viability at 0.5 µM [19]: 83.8%
Activity [21]: Active
viability at 0.125 µM [22]: 95.7%
Activity [23]: 31.9%
Activity [24]: Active
IC50 [25]: 3050 nM
Activity [26]: 19.16%
Activity [27]: 15.08%
Ratio IC50 [28]: 10.9
